From ChEMBL document CHEMBL1142812, “Synthesis and structure-activity relationship of imidazo[1,2-a]benzimidazoles as corticotropin-releasing factor 1 receptor antagonists” (Bioorg Med Chem Lett, 2005) come the findings set out here.

Data set [1] addresses T1, Corticotropin-releasing factor receptor 1 (Homo sapiens, UniProt P34998).
T1 sequence (P34998 whole entry): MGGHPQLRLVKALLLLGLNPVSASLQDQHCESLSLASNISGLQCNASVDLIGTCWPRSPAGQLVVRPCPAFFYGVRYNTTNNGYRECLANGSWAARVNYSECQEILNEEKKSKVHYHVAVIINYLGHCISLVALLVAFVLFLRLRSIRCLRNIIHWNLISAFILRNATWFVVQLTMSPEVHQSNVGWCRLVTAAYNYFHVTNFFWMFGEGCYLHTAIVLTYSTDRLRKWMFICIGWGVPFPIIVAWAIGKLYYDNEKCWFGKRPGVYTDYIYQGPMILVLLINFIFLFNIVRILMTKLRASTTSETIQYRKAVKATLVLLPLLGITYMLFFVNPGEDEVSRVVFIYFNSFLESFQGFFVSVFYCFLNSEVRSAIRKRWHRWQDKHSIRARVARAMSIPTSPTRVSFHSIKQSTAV
In words: Binding affinity for human corticotropin releasing factor receptor 1.

Data set [2] can be described thus: Brain concentration to plasma concentration ratio (dissolved in DMSO) at 2 mg/kg of intravenous administration in rat after 2 h. The class given is ADME, organism-based. Also noted: dose 2 mg/kg, route intravenous. The following applies: brain and plasma, read-out: B/P. An outline of the steps: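 Compound given intravenously to rats at 2 mg/kg in 10/10/80 Cremophor/DMSO/water at 1 mL/kg. Brain and plasma concentrations were measured at 2 h and expressed as a brain-to-plasma ratio.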

Data set [3] is described as follows: Mean plasma area under curve (dissolved in DMSO) at 10 mg/kg of oral administration in rat was determined. The class given is ADME, organism-based. Also noted: dose 10 mg/kg, route oral. The method, boiled down:
(§1)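 Rats dosed with the compound at 10 mg/kg orally and 2 mg/kg intravenously, in 10/10/80 Cremophor/DMSO/water. Dosing volumes were 3 mL/kg p.o. and 1 mL/kg i.v. Plasma concentrations were followed over time to derive clearance, volume of distribution, terminal half-life, oral AUC and oral bioavailability.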

Data set [4] in a line: Bioavailability (dissolved in DMSO) at 10 mg/kg of oral administration in rat was determined. The class given is ADME, organism-based. The following applies: in vivo. An outline of the steps:
as §1

Data set [5] is described as follows: Volume of distribution (dissolved in DMSO) at 2 mg/kg of […] administration in rat was determined. The class given is ADME, organism-based. The arrangement: dose 2 mg/kg. The following applies: in vivo.
The nature of data set [6]: Plasma clearance (dissolved in DMSO) at 2 mg/kg of intravenous administration in rat was determined.
Data set [7] can be described thus: Maximum peak plasma concentration (dissolved in DMSO) at 10 mg/kg of p.o. administration in rat was determined. The following applies: po.
Data set [8] is described as follows: Plasma clearance (dissolved in DMSO) at 2 mg/kg of intravenous administration in rat was determined. Also noted: dose 2 mg/kg, route intravenous. The class given is ADME, organism-based. An outline of the steps:
as §1

The nature of data set [9]: Terminal half life (dissolved in DMSO) at 2 mg/kg of intravenous administration in rat was determined. The conditions noted are these: in vivo.
Data set [10] in a line: Terminal half life (dissolved in DMSO) at 2 mg/kg of intravenous administration in rat was determined. The class given is ADME, organism-based. The arrangement: dose 2 mg/kg, route intravenous. The conditions noted are these: in vivo. An outline of the steps:
as §1

Data set [11] is described as follows: Volume of distribution (dissolved in DMSO) at 2 mg/kg of intravenous administration in rat was determined. The class given is ADME, organism-based. The arrangement: dose 2 mg/kg, route intravenous. The following applies: in vivo. An outline of the steps:
as §1

One may read the Ki as the equilibrium dissociation constant of an inhibitor or competing ligand from its target. A higher Ki goes with lower affinity. As to `Cc1cc(C)c(-n2c3ccccc3n3c(CN(CC4CC4)CC(F)(F)F)c(C(F)(F)F)nc23)c(C)c1`, the Ki in data set [1] was determined as 7.1 nM.

Usually AUC stands for the area under the concentration-time curve, a measure of exposure. The low end stands for less exposure, the high end for more exposure. As usually defined, the bioavailability is the share of a dose that reaches the circulation, judged against a reference dose that is usually intravenous. As usually defined, the CL/F is the apparent clearance, not corrected for the fraction that reaches the circulation. As usually defined, the Cmax is the peak of the concentration-time curve. A word on the clearance: it is a measure of how efficiently the substance is removed, as volume per time. Lower therefore signals inefficient removal. As a reminder, the half-life is how long it takes for the measured level to halve. A low value points to fast loss. As to `CCCN(Cc1c(C(F)(F)F)nc2n(-c3c(C)cc(C)cc3C)c3ccccc3n12)CC1CC1`, the Kp at 2 h in [2] stood at 0.03. Moreover, the AUC in data set [3] was 11400 ng·h/mL. Also, the bioavailability in data set [4] came out at 35%. Moreover, the Vd in data set [5] and in [11] was 0.6 L/kg each time. Besides, the apparent clearance (CL/F) in [6] turned out to be 5.1 mL/min/kg. Further, the Cmax in data set [7] was determined as 2380 ng/mL. Further, the affinity in data set [1], expressed as Ki, was 23 nM. The same compound gave a clearance in [8] of 5.1 mL/min/kg. Moreover, the half-life in data set [9] and in [10] was 4.1 h in each case. Regarding `CCCN(CC1CC1)C(=O)c1c(CC)nc2n(-c3c(C)cc(C)cc3C)c3ccc(F)cc3n12`, the affinity in data set [1], expressed as Ki, was 930 nM. As for `CCN(CCC1CC1)Cc1c(C(F)(F)F)nc2n(-c3c(C)cc(C)cc3C)c3ccccc3n12`, affinity in [1] was put at a Ki of 1410 nM. On to `CCCCN(CC)Cc1c(C(F)(F)F)nc2n(-c3c(C)cc(C)cc3C)c3ccccc3n12`, for which the inhibitory constant (Ki) in [1] was 704 nM. For `Cc1cc(C)c(-n2c3ccccc3n3c(CN(C)Cc4ccccc4)c(C(F)(F)F)nc23)c(C)c1`, the Ki in data set [1] is 573 nM. As to `CCCN(Cc1c(CC)nc2n(-c3c(C)cc(C)cc3C)c3ccc(F)cc3n12)CC1CC1`, the affinity in data set [1], expressed as Ki, was 150 nM. Compound `C=CCN(CC=C)Cc1c(C(F)(F)F)nc2n(-c3c(C)cc(C)cc3C)c3ccccc3n12` registered an inhibition constant (Ki) in [1] of 138 nM. Same read-out and setting: the result for `CCCN(CCC1CC1)Cc1c(C(F)(F)F)nc2n(-c3c(C)cc(C)cc3C)c3ccccc3n12` reads 362 nM. Turning to `CCCN(Cc1c(CC)nc2n(-c3c(C)cc(C)cc3C)c3ccccc3n12)CC1CC1`, the Ki in [1] worked out at 21 nM.

As to `CCCN(CCc1ccccc1)Cc1c(C(F)(F)F)nc2n(-c3c(C)cc(C)cc3C)c3ccccc3n12`, affinity in [1] was put at a Ki of 250 nM. The same measure, in the same setting: the result for `CCCN(Cc1c(C(F)(F)F)nc2n(-c3c(C)cc(C)cc3C)c3ccccc3n12)CC1CCC1` reads 26 nM; that for `CCCN(CC1CC1)C(=O)c1c(C)nc2n(-c3c(C)cc(C)cc3C)c3ccccc3n12`, 360 nM; that for `Cc1cc(C)c(-n2c3ccccc3n3c(CN(CCC4CC4)CC(F)(F)F)c(C(F)(F)F)nc23)c(C)c1`, 653 nM. The same measure, in the same setting: with `CCCN(Cc1c(C(F)(F)F)nc2n(-c3c(C)cc(C)cc3C)c3ccccc3n12)CC(F)(F)F` the figure was 75 nM. In data set [1], `CCCN(Cc1ccccc1)Cc1c(C(F)(F)F)nc2n(-c3c(C)cc(C)cc3C)c3ccccc3n12` had a Ki of 4050 nM. In turn, `CCCN(CCc1ccccc1)Cc1c(C(F)(F)F)nc2n(-c3ccc(C(C)C)cc3Br)c3ccccc3n12` had a Ki in data set [1] of 410 nM. On to `CCCN(Cc1c(C(F)(F)F)nc2n(-c3ccc(C(C)C)cc3Br)c3ccccc3n12)CC1CC1`, for which the Ki in data set [1] stood at 150 nM. On to `Cc1cc(C)c(-n2c3ccccc3n3c(CN(CCC(F)(F)F)CC(F)(F)F)c(C(F)(F)F)nc23)c(C)c1`, for which the inhibitory constant (Ki) in data set [1] was determined as 291 nM. Same read-out and setting: the result for `Cc1cc(C)c(-n2c3ccccc3n3c(CN(CCC(F)(F)F)CC4CC4)c(C(F)(F)F)nc23)c(C)c1` reads 13 nM; that for `CCCCN(Cc1ccccc1)Cc1c(C(F)(F)F)nc2n(-c3c(C)cc(C)cc3C)c3ccccc3n12`, 7710 nM; that for `Cc1cc(C)c(-n2c3ccccc3n3c(CN(CC4CCC4)CC(F)(F)F)c(C(F)(F)F)nc23)c(C)c1`, 53 nM.

Take `CC(C)c1ccc(-n2c3ccccc3n3c(CN(CC4CC4)CC4CC4)c(C(F)(F)F)nc23)c(Br)c1`: the Ki in data set [1] was found to be 54 nM. In data set [1], `CCCN(Cc1c(C(F)(F)F)nc2n(-c3c(C)cc(C)cc3C)c3ccccc3n12)CC(F)(F)C(F)(F)F` gave a Ki of 75 nM. Same read-out and setting: with `CCCN(Cc1c(C)nc2n(-c3c(C)cc(C)cc3C)c3ccc(F)cc3n12)CC1CC1` the figure was 59 nM; with `Cc1cc(C)c(-n2c3ccccc3n3c(CN(CCc4ccccc4)CCc4ccccc4)c(C(F)(F)F)nc23)c(C)c1`, 333 nM; with `CCCN(CCc1ccccc1)Cc1c(C(F)(F)F)nc2n(-c3ccc(Cl)cc3Cl)c3ccccc3n12`, 1600 nM.

In the case of `CCN(Cc1ccccc1)Cc1c(C(F)(F)F)nc2n(-c3c(C)cc(C)cc3C)c3ccccc3n12`, affinity in [1] was put at a Ki of 2770 nM.

For the compound `CCCN(CC1CC1)C(=O)c1c(CC)nc2n(-c3c(C)cc(C)cc3C)c3ccccc3n12`, the Ki in [1] turned out to be 570 nM.

Compound `CCCN(Cc1c(C(F)(F)F)nc2n(-c3ccc(Cl)cc3Cl)c3ccccc3n12)CC1CC1` yielded a Ki in data set [1] of 370 nM. Consider `Cc1cc(C)c(-n2c3ccccc3n3c(CN(CCC4CC4)CCC(F)(F)F)c(C(F)(F)F)nc23)c(C)c1`, for which, in [1], the Ki amounted to 457 nM. The same measure, in the same setting: with `Cc1cc(C)c(-n2c3ccccc3n3c(CN(CC4CC4)CC4CC4)c(C(F)(F)F)nc23)c(C)c1` the figure was 11 nM. As for `CCCN(CCC(F)(F)F)Cc1c(C(F)(F)F)nc2n(-c3c(C)cc(C)cc3C)c3ccccc3n12`, the Ki in data set [1] amounted to 68 nM.

In turn, `FC(F)(F)c1nc2n(-c3ccc(Cl)cc3Cl)c3ccccc3n2c1CN(CC1CC1)CC1CC1` came in with a Ki in data set [1] of 240 nM. On to `Cc1cc(C)c(-n2c3ccccc3n3c(CN(CCc4ccccc4)CC(F)(F)F)c(C(F)(F)F)nc23)c(C)c1`, for which the Ki in data set [1] was 744 nM. In data set [1], `CCN(Cc1c(C(F)(F)F)nc2n(-c3c(C)cc(C)cc3C)c3ccccc3n12)CC1CC1` registered a Ki of 28 nM. On the same count and under the same terms, the result for `Cc1cc(C)c(-n2c3ccccc3n3c(CN(CCc4ccccc4)CCC(F)(F)F)c(C(F)(F)F)nc23)c(C)c1` reads 618 nM. Same read-out and setting: the result for `CCCN(CC1CC1)C(=O)c1c(C)nc2n(-c3c(C)cc(C)cc3C)c3ccc(F)cc3n12` reads 1180 nM; that for `CCCN(Cc1c(C)nc2n(-c3c(C)cc(C)cc3C)c3ccccc3n12)CC1CC1`, 20 nM; that for `Cc1cc(C)c(-n2c3ccccc3n3c(CN(CC4CC4)CC(F)(F)C(F)(F)F)c(C(F)(F)F)nc23)c(C)c1`, 34 nM. As to `CCCN(CC1CC1)C(=O)c1c(C(F)(F)F)nc2n(-c3c(C)cc(C)cc3C)c3ccccc3n12`, in data set [1], the Ki was found to be 3560 nM.
